The list is not random: actives were taken first. Their share in the collection is about 3%.
CaV13 ICDI inh: Disruptors of the CACNA1D IQ motif to Ca2+-dependent inactivation inhibitor domain association, primary screening, Förster resonance energy transfer in intact living …; HEK cells, CFP/YFP FRET ICDI-IQ, plate reader, 10 min; percent FRET-ratio fall versus neutral wells; inhibition, % at 12.3 µM; 0.098% of 340,000 active; AID 743397;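 active = mean replicate inhibition of at least 30% and at least 1% of replicates passing that level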;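 note: 0% = median of the neutral control wells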
T cruzi inh: T. cruzi replication inhibition. inhibition, % (concentration not given with the values). AID 1885. 1.4% of 300,000 active. T. cruzi beta-gal in NIH3T3, luminescence, 90 h;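 active = mean inhibition across valid replicates above about 55%, limit read from the data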;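 note: signal also drops with host cell toxicity which is not excluded here; 0% = plate median of DMSO wells and 100% = zero luminescence signal; higher percent means less beta-gal luminescence so fewer parasites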
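assay system = mouse NIH/3T3 fibroblasts infected with β-gal-expressing T. cruzi Tulahuen C4 | input = 5,000 NIH/3T3 host cells per well | buffer or medium = DMEM plus 2% FBS | timing = 3 h host attachment, then at least 90 h co-culture | measured by = GalScreen luminescence, 60 min | evaluation = luminescence reflecting intracellular parasite burden, expressed as percent inhibition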
PfHsp90 set2: growth inhibition of yeast expressing Plasmodium Hsp90; S. cerevisiae expressing PfHsp90, BacTiter-Glo ATP, 48 h; yeast lacking PDR1 and PDR3 efflux regulators; inhibition, % at 9.4 µM; 0.32% of 310,000 active;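 active = every replicate shows inhibition above about 80%, whatever the replicate mean, limit read from the data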;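 note: 0% = DMSO neutral controls and 100% = 20 µM radicicol positive controls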
N-glyco inh: N-linked glycosylation inhibition | D54 ERlucT glycosylation luciferase reporter, 24 h; percent of 100 nM tunicamycin response | reporter increase, % at 12.5 µM | 0.23% of 360,000 active;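 active = mean luciferase reporter signal, scaled so untreated is 0 and the glycosylation-blocking control 100, at or above a set limit in every replicate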;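 note: luciferase carries N-glycosylation sites so blocking glycosylation raises the light; 0% = median of neutral control wells and 100% = median of 100 nM tunicamycin wells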
HSF1 activator: increases HSF-1 driven luciferase reporter signal | NIH3T3-HGL HSF-1 luciferase reporter, MG132, 8 h; 100% = twice DMSO control signal | activation, % at 9 µM | 1.7% of 300,000 active;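 active = mean replicate activation of at least 50% with a set share of replicates each reaching 50%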;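 note: 0% = median of the neutral control wells and 100% = twice that signal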
PvdQ inh: P. aeruginosa PvdQ acylase inhibition; AID 488965; 0.063% of 340,000 active; purified PvdQ acylase, fluorescence plate reader; inhibition, % at 10 µM; in the data active = inhibition above about 30%, passing the limit was not always enough;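 note: 0% = vehicle neutral wells and 100% = reference inhibitor wells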
Active calls of the source: *; u = inconclusive; x = not tested or not shown.

SMILES | CaV13 ICDI inh | T cruzi inh | PfHsp90 set2 | N-glyco inh | HSF1 activator | PvdQ inh
Cc1nc2ccccc2c2oc(C(=O)NCc3ccccn3)cc12 | -6.7 | -23.6 | -3.4 | 1.2 | 52.2* | -16.5
c1ccc(C2=Nc3ccccc3SC2c2nc3ccccc3[nH]2)cc1 (stereo not given) | x | -17.5 | x | x | 83.8* | x
COc1ccc(OC)c(CN2C(=O)c3ccccc3C2c2nnnn2-c2ccc3c(c2)OCCO3)c1 (stereo not given) | -8.1 | x | x | x | x | x
Cc1ccc(-c2cc(-c3ccc(F)cc3)n[nH]2)c(O)c1 | -4.9 | 10.1 | -12.1 | -12.3 | 30.2 | -2.5
CC1(C(=O)NS(=O)(=O)c2cccs2)CCN1C(=O)CC1CC1 (stereo not given) | -10.6 | x | x | 2.3 | x | x
C[C@@H]1CN(c2ccc(N3CCNC[C@H]3C)cc2C#N)C[C@H](C)O1 | -7.0 | x | x | x | x | x
C=Cc1ccc(Cn2c(C)c(C(=O)NCc3cccc(C)c3)sc2=O)cc1 | 69.1* | x | x | -7.9 | x | x
CCCCOCC1CN(CCCC)S(=O)(=O)c2c(Oc3ccc(C(C)C)cc3)cccc2O1 (stereo not given) | -7.4 | x | x | x | x | x
CCn1c(COc2ccc(C)cc2)nc2ccccc21 | -2.4 | -10.0 | -3.9 | -2.4 | 80.9* | 7.6
Cc1cccn2c(=O)c3cc(C(=O)NCCN4CCOCC4)c(=N)n(Cc4ccc(F)cc4)c3nc12 | 102.0* | 23.6 | -19.2 | -19.7 | -3.9 | -17.9
O=C(NCc1ccncc1)[C@@H]1CCCN1C(=O)[C@H]1CCCN1C(=O)c1cccc2ccccc12 | -5.5 | x | x | x | x | x
O=C(NC1CCCCC1)c1cc2cc(Br)ccc2o1 | -1.9 | -0.2 | 4.4 | -3.4 | 68.3* | -10.7
CCCN(CCC)S(=O)(=O)c1ccc(C(=O)Nc2nnc(-c3cc(OC)cc(OC)c3)o2)cc1 | x | 58.5* | -46.2 | 0.2 | -18.7 | -8.5
O=S(=O)(c1ccc(F)cc1)N1CCCc2nc(-c3ccccc3)ccc21 | -4.3 | x | x | x | x | x
N#Cc1c(N(CCO)CCO)nc(N)c2c(N)nc3c(c12)CC(=O)N3CC1CCCO1 (stereo not given) | -7.0 | -2.0 | -21.0 | 0.2 | 7.5 | 8.1
CCNC(=O)N1CCN(c2ccc(N3CCN(C(=O)NCC)[C@@H](C)C3)c(C)c2)[C@@H](C)C1 | -8.0 | x | x | x | x | x
Cc1ccc(C)c(Sc2ccc(NC(=O)CCN3C(=O)NC4(CCCC4)C3=O)cc2)c1 | -2.3 | x | x | 0.6 | x | -5.9
CCn1c(=O)c([N+](=O)[O-])c(Cl)c2ccccc21 | x | 70.9* | x | u | 313.1* | -7.3
C[C@@]12C(=O)Nc3cc(Cl)ccc3C(=O)N1[C@H]1c3ccccc3OC[C@@H]1[C@@H]2c1ccccc1 | x | x | 6.5 | 31.4* | x | -5.8
CC(C)(C)n1nnnc1C(c1cccc(C#N)c1)N1CCC(Cc2ccccc2)CC1 (stereo not given) | -10.2 | 80.9* | -21.9 | -8.0 | -0.2 | -3.2
C[C@H](O)[C@@H]1C(=O)N2CCc3c([nH]c4c(-c5ccccc5)cccc34)[C@@H]2C[C@@H]1N(C)C(=S)Nc1ccc(C#N)cc1 | -4.5 | x | x | x | x | x
CN1CCN(C2=C(Cl)C(=O)c3ccccc3C2=O)CC1 | -7.2 | x | 5.5 | -17.0 | x | -11.0
COc1ccc(C(CCN)Cc2ccccc2)cc1 (stereo not given) | -4.5 | 89.4* | -8.9 | -4.1 | 17.6 | -15.9
O=C(CCCCN1CCCCC1)c1ccc2c(c1)Cc1ccccc1-2 | 4.5 | 71.4* | 9.1 | -0.9 | 3.8 | -10.6
COc1cc(NC(=O)N2CCc3nc(Nc4cc(Cl)cc(Cl)c4)ncc3C2)cc(OC)c1OC | -3.8 | x | x | 11.0 | x | x
SMILES | CaV13 ICDI inh | T cruzi inh | PfHsp90 set2 | N-glyco inh | HSF1 activator | PvdQ inh
COCCOC(=O)c1[nH]c2c(c1C)C(=O)CC(c1cccs1)C2 (stereo not given) | -2.3 | 8.4 | -1.1 | 17.6 | -23.7 | -0.2
CCCCN1C(=O)C(CC(=O)NCCN2CCOCC2)CC(C(=O)N(C(C)C)C(C)C)=C1C (stereo not given) | -5.2 | x | x | 2.6 | x | x
Cc1cc(C)c2[nH]c(=O)c(CN(CC3CCCO3)C(=S)NCc3ccco3)cc2c1 (stereo not given) | -2.5 | 3.1 | -9.2 | 1.1 | 62.3* | 15.0
COc1ccc(N2C(=O)c3ccccc3NC(=O)C2C(=O)NCCc2ccccc2F)cc1 (stereo not given) | -8.2 | x | x | x | x | x
CCOC(=O)Cn1nnnc1C(CC)N(Cc1cc2ccc(C)cc2[nH]c1=O)C1CCCC1 (stereo not given) | x | 1.2 | -21.1 | -1.2 | 69.3* | -16.5
CCn1nc(C)cc1-c1nnc(Sc2ncc([N+](=O)[O-])s2)n1C | -4.6 | 61.4* | -30.7 | -6.4 | 122.5* | -13.5
S=C(NCc1ccco1)N1CCN(c2ccccc2Cl)CC1 | -1.4 | 6.1 | x | -3.9 | 70.4* | -2.2
COc1ccc(Cn2c(C3CC3)nc3ccc(NC(=O)c4cccnc4)cc3c2=O)cc1 | x | 10.7 | -4.5 | 17.4 | -32.6 | 3.2
CCOC(=O)c1c(C)[n+](-c2ccc(C)cc2)c(CC)c2cc(OC)c(OC)cc12 | -3.5 | 55.1* | 8.9 | 0.7 | 6.2 | -21.4
N#Cc1ccc2nc(-c3ccc(CN4CCC(n5cc(-c6ccccc6)[nH]c5=O)CC4)cc3)c(-c3ccccc3)nc2c1 | -5.1 | x | x | x | x | x
COCCn1c(=N)c(C(=O)NCCc2ccc(OC)cc2)cc2c(=O)n3cccc(C)c3nc21 | -2.1 | 17.8 | 3.2 | 1.6 | x | -5.6
COc1ccc(Br)c(Cn2c(C)c(C(=O)NCc3ccc4c(c3)OCCO4)sc2=O)c1 | 46.6* | x | x | -5.3 | x | x
Cc1c(C(O)CN2CCN(Cc3ccc4c(c3)OCO4)CC2)c2ccccc2n1C (stereo not given) | -8.0 | 66.5* | -9.9 | 0.3 | -3.1 | -5.6
CC1CC(C)C(=NNC(N)=O)C(C(O)CC2CCC(=O)NC2=O)C1 (stereo not given) | -4.3 | x | 114.1* | -13.1 | x | -13.3
COC(=O)C1=CN(Cc2ccc(OC)c(OC)c2)C=C(C(=O)OC)C1c1cccc(F)c1 | 79.0* | 63.4* | -21.0 | -5.3 | 22.4 | -10.9
CN(C)CCOc1ccc(/C(=C(/CCCl)c2ccccc2)c2ccccc2)cc1 | -4.5 | 62.4* | -5.1 | -4.1 | -6.1 | 0.6
CSc1ccc(SC2CN(Cc3ccc(C)cc3)S(=O)(=O)C2)cc1 (stereo not given) | -4.8 | x | x | x | x | x
COc1cccc(-c2nc3n(n2)CCc2ccccc2-3)c1 | -12.2 | x | x | -6.5 | x | x

Bioassay records: PubChem BioAssay, Broad Institute
